ChEMBL document CHEMBL1149851, “Pestalotheols A-D, bioactive metabolites from the plant endophytic fungus Pestalotiopsis theae” (J Nat Prod, 2008)
Where a name gives a salt, the structure may show the parent alone. Activity calls are given as the source filed them. The calls are words filed in the database; no cut-off is given here.

Experiments:
Micrococcus luteus = assay: Antibacterial activity against Sarcina lutea CMCC B28001 assessed as zone of inhibition at 100 ug/disk after 24 hrs; assay type: functional, organism-based
Outline: (§1)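 Bacteria grown on Mueller-Hinton agar. Paper disks (6 mm) loaded with 100 µg test compound per disk were placed on the seeded agar surface. Plates were incubated at 37 °C for 24 h, then scored for the presence of a zone of inhibition.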

Aspergillus fumigatus = assay: Antifungal activity against Aspergillus fumigatus ATCC 10894 assessed as zone of inhibition at 100 ug/disk after 48 hrs
Candida albicans = assay: Antifungal activity against Candida albicans ATCC 10231 assessed as zone of inhibition at 100 ug/disk after 48 hrs
Streptococcus mutans = assay: Antibacterial activity against Streptococcus mutans ATCC 25175 assessed as zone of inhibition at 100 ug/disk after 24 hrs; assay type: functional, organism-based; outline: as §1
Staphylococcus aureus = assay: Antibacterial activity against Staphylococcus aureus ATCC 6538 assessed as zone of inhibition at 100 ug/disk after 24 hrs; assay type: functional, organism-based; outline: as §1
Geotrichum candidum = assay: Antifungal activity against Geotrichum candidum AS2.498 assessed as zone of inhibition at 100 ug/disk after 48 hrs
Enterococcus faecalis = assay: Antibacterial activity against Enterococcus faecalis ATCC 19433 assessed as zone of inhibition at 100 ug/disk after 24 hrs; assay type: functional, organism-based; outline: as §1
[1] = test system: Human immunodeficiency virus 1; assay: Inhibition of HIV1 LAI replication in C8166 cells after 4 days by ELISA; assay type: functional, organism-based; conditions: Human immunodeficiency virus 1, LAI, C8166, 96 h
Outline: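 C8166 cells were infected with HIV-1 LAI (MOI 0.058) for 1.5 h at 37 °C, PBS-washed, and seeded at 3 × 10⁴/well with or without compounds; indinavir sulfate was the positive control. After 4 days, supernatant was inactivated with 0.5% Triton X-100 and diluted threefold. p24 was measured by capture ELISA (anti-p24 mAb coat, HRP-anti-p24, OPD, A490), and EC₅₀ was derived from p24 level.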

[2] = Selectivity index, ratio of CC50 for human C8166 cells to EC50 for HIV1 LAI; assay type: toxicity, cell-based; conditions: read-out: Ratio CC50/EC50
Outline: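 Index calculated as CC₅₀/EC₅₀. CC₅₀ came from a 4-day MTT viability assay in C8166 cells run in parallel with a 4-day HIV-1 LAI (MOI 0.058) replication assay in C8166 cells, whose EC₅₀ was read from p24 antigen capture ELISA.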

[3] = Cytotoxicity against human C8166 cells after 4 days by MTT method; assay type: cell-based
Outline: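 C8166 cells were seeded at 3 × 10⁴/well with or without a range of test-compound concentrations, in triplicate. They were incubated 4 days at 37 °C in humid 5% CO₂, and viability was read by MTT. CC₅₀ is the concentration reducing viable cells by 50%.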

Structure (SMILES)	Activity (Micrococcus luteus)	Activity (Aspergillus fumigatus)	Activity (Candida albicans)	Activity (Streptococcus mutans)	Activity (Staphylococcus aureus)	Activity (Geotrichum candidum)	Activity (Enterococcus faecalis)	EC50 [1]	selectivity ratio [2]	CC50 at 96 h [3]
CC1(C)CC(=O)C2=C(C[C@]3(O)C[C@H](C(C)(C)O)O[C@H]3C2)O1	inactive	inactive	inactive	inactive	inactive	inactive	inactive	–	–	–
CC(C)=C/C=C1/C[C@@H]2O[C@@H](C(C)(C)O)C[C@@]23O[C@H]3[C@@H]1O [PESTALOTHEOL C]	inactive	inactive	inactive	inactive	inactive	inactive	inactive	16.1 µM	10.1	163 µM
CC1(C)CC(=O)C2=C(O1)[C@H](O)[C@]1(O)C[C@H](C(C)(C)O)O[C@H]1C2	inactive	inactive	inactive	inactive	inactive	inactive	inactive	–	–	–
CC1(C)CC(=O)c2cc3c(cc2O1)C[C@H](C(C)(C)O)O3	inactive	inactive	inactive	inactive	inactive	inactive	inactive	–	–	–
CC(C)(C)NC(=O)[C@@H]1CN(Cc2cccnc2)CCN1C[C@@H](O)C[C@@H](Cc1ccccc1)C(=O)N[C@H]1c2ccccc2C[C@H]1O [INDINAVIR SULFATE]	–	–	–	–	–	–	–	0.00818 µM	–	–
